Only some compounds are listed: those with a hit (about 3.3% of all), similar ones and a draw of the others.
TDP2 inh – blocks human TDP2 phosphodiesterase activity | O95551 | recombinant TDP2, T5PNP hydrolysis, p-nitrophenol absorbance 415 nm | inhibition, % at 12.8 µM | 370,000 tested, 0.34% active | AID 720702;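 active = inhibition above the mean of all tested compounds plus 3 SD, set per campaign, cut at about 25% in these data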;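 also: 0% = DMSO with enzyme and 100% = buffer with substrate but no TDP2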
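System: recombinant human TDP2 / Amount: 120 nM TDP2 per well / Also added: 5 mM T5PNP chromogenic substrate / Doses: 12.8 µM single point, 1% DMSO / Incubation: 2 h at 37 °C / Detection: p-Nitrophenol epi absorbance / Evaluation: % inhibition relative to enzyme-containing and enzyme-free wells / Repeats: singlicate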
MBD2 inh – blocks human MBD2 binding to methylated DNA; Q9UBB5; TR-FRET, MBD2 binding to methylated oligonucleotide; inhibition, % at 4.4 µM; 370,000 tested, 0.31% active; AID 686964; in the data active = inhibition above about 13%
LEDGF integ inh – blocks HIV-1 LEDGF/p75-dependent DNA integration; TR-FRET IN-LEDGF/p75 DNA integration, Eu/Cy5; 370,000 tested, 0.64% active; AID 743269; inhibition, % at 3.7 µM;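 active = inhibition above the screen-wide mean plus 3 SD, cut at about 13% in these data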;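 also: signal is the Cy5 over europium emission ratio at 671 and 618 nm; 0% = plate median of compound wells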
SIAE inh – blocks human sialic acid acetylesterase | inhibition, % at 9.66 µM | SIAE FP-Rh probe binding, fluorescence polarization | 370,000 tested, 0.69% active | AID 1053197 | Q9HAT2;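 active = inhibition above a cutoff: mean of compounds within the control limits plus 3 SD of those, cut at about 17% in these data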;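 also: 0% = plate median of compound wells and 100% = probe without SIAE protein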
PRMT1 inh – inhibitors of human PRMT1 | inhibition, % at 2.79 µM | 370,000 tested, 1.3% active | Q99873 | recombinant PRMT1, activity-based probe fluorescence polarization;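 active = inhibition above about 21% made by adding two undisclosed values, limit read from the data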
Target sequence (Q99873 whole entry, looked up): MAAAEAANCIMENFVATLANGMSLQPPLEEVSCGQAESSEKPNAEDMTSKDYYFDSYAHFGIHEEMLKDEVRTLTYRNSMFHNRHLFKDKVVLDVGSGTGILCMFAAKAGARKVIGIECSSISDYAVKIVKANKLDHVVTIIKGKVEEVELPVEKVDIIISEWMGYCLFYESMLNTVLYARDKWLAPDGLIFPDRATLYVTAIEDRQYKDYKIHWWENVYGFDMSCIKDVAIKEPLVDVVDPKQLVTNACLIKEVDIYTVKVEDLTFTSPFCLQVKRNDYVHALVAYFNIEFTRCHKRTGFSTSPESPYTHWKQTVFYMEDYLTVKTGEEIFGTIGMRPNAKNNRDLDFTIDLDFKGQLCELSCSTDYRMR
UHRF1 binding – blocks human UHRF1 binding to methylated DNA; Q96T88; UHRF1 binding to methylated oligo, TR-FRET; inhibition, % at 4.4 µM; 370,000 tested, 0.75% active; AID 687016; in the data active = inhibition above about 21%;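 also: UHRF1 SRA domain binding a hemimethylated CpG hairpin DNA probe; 0% = median of test compound wells and 100% = reference inhibitor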
IN multimer up – activates HIV-1 integrase multimerization in LEDGF counter-screen; shares compounds with LEDGF integ inh; TR-FRET HIV-1 integrase multimerization, biochemical; activation, % at 7.7 µM; 2,000 tested, 17% active; AID 1053131; in the data active = activation above about 8.9%
TRFRET interf – optically interferes with TR-FRET readout in LEDGF counter-screen; shares compounds with LEDGF integ inh; 2,000 tested, under 10 active; inhibition, % at 7.7 µM; TR-FRET optical interference counterscreen, HIV-1 IN multimerization;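 active = inhibition above the mean over all tested compounds plus 3 SD, which no compound reached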;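 also: 0% = integrase with antibodies and DMSO and 100% = antibodies without integrase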
IN-LEDGF confirm – LEDGF/p75-dependent HIV-1 integration inhibition, confirmation | inhibition, % at 3.7 µM | 2,000 tested, 36% active | TR-FRET LEDGF/p75-dependent HIV-1 integration, biochemical | shares compounds with LEDGF integ inh | AID 1053136; in the data active = inhibition above about 14%
* hit, by the source's call; nt = no result given.

SMILES | TDP2 inh | MBD2 inh | LEDGF integ inh | SIAE inh | PRMT1 inh | UHRF1 binding | IN multimer up | TRFRET interf | IN-LEDGF confirm
COC(=O)c1cc(NS(=O)(=O)c2ccc(N3CCOCC3)c(N)c2)cc(C(=O)OC)c1 | 0 | 3 | 14* | 3 | 3 | 2 | 0 | -2 | -6
Cc1c2ccccc2nc2c(F)c(NC(C)C)c(F)c(F)c12 | 2 | -6 | 13* | 15 | 19 | -6 | 1 | -5 | 4
O=C(CSc1ncccn1)Nc1cccc(S(=O)(=O)N2CCOCC2)c1 | -20 | 1 | 1 | 0 | 1 | 3 | nt | nt | nt
COc1ccc(CNS(=O)(=O)/C=C/c2ccc(F)cc2CNC(=O)OC(C)(C)C)cc1 | 7 | 3 | -1 | -2 | -3 | -4 | nt | nt | nt
CCCCC(=O)Nc1cccc(NC(=O)CC)c1 | 9 | 7 | 25* | -5 | 10 | 2 | 6 | -32 | 1
CN(C)c1ccc(-c2nn3c(-c4ccc(Cl)cc4)nnc3s2)cc1 | 9 | -7 | -1 | 3 | 4 | -1 | nt | nt | nt
COc1ccc(/C=C2\C(=O)NC(=O)c3ccccc32)cc1OC | 63* | -8 | 30* | 1 | 8 | 6 | 16* | -62 | 65*
COc1cccc(-c2nnc(SCC(=O)Nc3ccc(OCc4ccccc4)cc3)n2Cc2ccco2)c1 | 1 | -2 | 0 | 2 | -1 | -2 | nt | nt | nt
COc1ccccc1N(CC(=O)NCc1ccco1)S(=O)(=O)c1ccc(C)cc1 | 10 | 8 | 23* | -12 | 21* | 29* | 5 | -17 | 28*
Cc1ccc2cc(CN(Cc3ccc4c(c3)OCO4)Cc3nnnn3Cc3ccco3)c(=O)[nH]c2c1 | -4 | 3 | 4 | -9 | 5 | 0 | nt | nt | nt
FC(F)(F)c1cccc(OCCOCCn2cncn2)c1 | 2 | 0 | 21* | 5 | -1 | 2 | -2 | 12 | 11
CC(=O)Nc1cc(C(F)(F)F)ccc1Oc1cccc(Br)c1 | 12 | -1 | 16* | -3 | -1 | 4 | -2 | 10 | -1
Oc1cccc(/C=N/NC(=S)Nc2cccnc2)c1O | 2 | 5 | 33* | 14 | 12 | -8 | 21* | -106 | 30*
OC(c1ccccc1)(c1ccccc1)C1CCN(CCCNc2cccc(Br)c2)CC1 | 1 | 3 | -1 | 6 | -2 | 0 | nt | nt | nt
O=C(N/N=C/c1cccnc1)c1cc(O)c(O)c(O)c1 | 15 | 1 | 38* | 1 | 14 | 15 | 35* | -125 | 20*
CSCc1ccc(C(=O)NCCSc2ccc(Br)cc2)cc1 | 10 | -4 | 4 | 12 | 0 | -1 | nt | nt | nt
O=C(c1cc(-c2cccc(O)c2)on1)N1CCCCCC1 | 7 | 2 | 47* | 14 | -3 | -1 | 0 | 1 | -3
COc1ccc(C(C)(NC(C)=O)c2nc(-c3cccc(C(F)(F)F)c3)cs2)cc1 (stereo not drawn) | -2 | 0 | 16* | -5 | -9 | -1 | -1 | 3 | -9
O=C(CSc1nc2ccccc2nc1N1CCCCC1)N1CCN(C(c2ccccc2)c2ccc(Cl)cc2)CC1 (stereo not drawn) | -2 | -2 | 6 | -1 | 0 | -2 | nt | nt | nt
CN(CC(=O)Nc1cc([N+](=O)[O-])ccc1Cl)Cc1ccc(Br)cc1 | -2 | -12 | 14* | 8 | 2 | -12 | 1 | -3 | -6
Cc1cccc(C)c1NC(=O)NCCSc1snnc1C | 3 | 2 | 15* | -1 | 2 | 2 | 0 | 0 | 2
O=C(C1CCN(c2cncnc2)CC1)N1CCOCC1 | -12 | 5 | -1 | 1 | 6 | -1 | nt | nt | nt
O=C1C[C@@H](O)[C@H](O)c2cccc(O)c21 | 2 | -6 | 18* | -6 | 11 | -7 | -1 | 5 | 9
Oc1nc(Nc2ccc(F)cc2)sc1/C=C1\C=Nc2ccccc21 | -4 | 2 | -2 | 9 | -2 | -2 | nt | nt | nt
CCCn1c(NC(=O)c2ccc(C)cc2)nc2ccccc21 | 2 | 5 | 19* | -1 | 7 | 1 | -2 | 10 | 22*
SMILES | TDP2 inh | MBD2 inh | LEDGF integ inh | SIAE inh | PRMT1 inh | UHRF1 binding | IN multimer up | TRFRET interf | IN-LEDGF confirm
COC(=O)[C@]12C[C@H](CC(=O)NCCCCc3ccccc3)C(=O)N(CCC3=CCCCC3)C1=C[C@H](C(C)C)O[C@@H]2C1CC1 | 8 | -6 | 2 | 0 | -3 | 5 | nt | nt | nt
O=C(NCCCc1ccccc1)[C@H](Cc1c[nH]c2ccccc12)NC1(C(=O)NCCc2c[nH]c3ccccc23)CCOCC1 | 0 | -1 | 4 | 7 | -2 | -1 | nt | nt | nt
O=C(Nc1ccccc1[N+](=O)[O-])NC1CCCCN(Cc2ccc(Cl)cc2)C1=O (stereo not drawn) | -2 | 3 | -4 | -3 | -3 | 0 | nt | nt | nt
O=C(Nc1ccc(C(=O)O)cc1)/C(=C\c1ccco1)NC(=O)c1ccccc1Cl | -2 | -6 | 17* | 1 | 12 | 7 | 2 | -11 | 2
COc1cccc(-c2nnc(SCC(=O)Nc3ccc(Oc4ccccc4)cc3)n2Cc2ccco2)c1 | -2 | -2 | 0 | -12 | 11 | 2 | nt | nt | nt
CCn1c2ccccc2c2cc(NC(=O)c3ccc([N+](=O)[O-])cc3)ccc21 | 6 | 4 | -3 | 0 | 1 | 0 | nt | nt | nt
O=c1c(OC2OC(CO)C(O)C(O)C2OC2OC(CO)C(O)C(O)C2O)c(-c2ccc(O)cc2)oc2cc(O)cc(O)c12 (stereo not drawn) | -8 | 1 | 19* | 8 | -1 | 1 | 48* | -170 | 48*
Oc1cccc(/C=N/NC(=S)NCCN2CCOCC2)c1O | 13 | 5 | 79* | 0 | 5 | 30* | 5 | -26 | -5
CCc1ccc(CN2CCC(CO)(CC3CCCCO3)CC2)o1 (stereo not drawn) | -17 | -2 | 13* | -7 | -5 | 0 | 0 | 2 | 1
O=C(CSc1nnc(-c2ccco2)c(-c2ccco2)n1)Nc1ccccc1 | -7 | 11 | 38* | 9 | 48* | 41* | 3 | -15 | 55*
O=C(NCc1ccc(F)c(F)c1)C1CCC(CNS(=O)(=O)c2cccc3cccnc23)CC1 (stereo not drawn) | 2 | 2 | -4 | 3 | 7 | 1 | nt | nt | nt
